This is an account of results in paper PMC8163515 (Bioorganic chemistry, 2020).

Data set [1] has as its target T1, human recombinant ATX (Homo sapiens, UniProt Q13822). The data set can be described thus: ATX inhibition, hydrolysis of nucleotide substrate pNP-TMP. In kind it is biochemical. The note with it: 1 mM pNP-TMP, 4 nM human rATX. An outline of the steps: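 Purified FLAG-tagged human ATX from the Sf9 baculovirus system was run with nucleotide substrate pNP-TMP in triplicate wells. Absorbance at 405 nm read every 2 min for 1 h; triplicate means recorded and percent activity derived from the 1 h point.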

A short description of another data set: Water solubility. Type of data set: physicochemical.
A further data set is described as follows: log P. In kind it is physicochemical.
The target of data set [2] is T1, human recombinant ATX. The experiment in a line: ATX inhibition, hydrolysis of FRET substrate FS-3. Type of data set: biochemical. The note with it: for Mechanism: FS-3 0 to 10 μM, inhibitor at 0, 0.5 × IC50 or 2 × IC50. The gist of the method:
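Human ATX, C-terminal FLAG-tagged, expressed in Sf9 cells by baculovirus and purified on anti-FLAG beads. Fluorescence (485/528 nm) read every 2 min for 1 h. Percent activity taken at 1 h; IC50 (±SD) interpolated from a variable-slope Hill fit.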

In the next data set the target is LPAR1 (Homo sapiens, UniProt Q92633). The experiment in a line: LPA1 receptor antagonism, calcium mobilization in LPA1 RH7777 cells. Type of data set: cell-based. To be noted: for LPAR1 inhibitory activity: result in words. An outline of the steps: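 Stably LPA1-overexpressing rat hepatoma RH7777 cells, kept in DMEM, 10% FBS, 2 mM L-glutamine, 250 μg/mL G418, 37 °C, 5% CO2. Plated at 5 × 10^4 cells/well on poly-L-lysine overnight, serum-deprived 4 h in Krebs buffer (pH 7.4), loaded 30 min with 4.5 μg/mL Fura-2AM. Compound dose range tested with and without LPA 18:1 at its EC50 concentration. Fluorescence 340/510 and 380/510 nm every 3.42 s for 70 s. Triplicate mean ratios normalized to LPA Emax; IC50 from variable-slope fit.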
Sequence of LPAR1 (Q92633 whole entry, species assumed): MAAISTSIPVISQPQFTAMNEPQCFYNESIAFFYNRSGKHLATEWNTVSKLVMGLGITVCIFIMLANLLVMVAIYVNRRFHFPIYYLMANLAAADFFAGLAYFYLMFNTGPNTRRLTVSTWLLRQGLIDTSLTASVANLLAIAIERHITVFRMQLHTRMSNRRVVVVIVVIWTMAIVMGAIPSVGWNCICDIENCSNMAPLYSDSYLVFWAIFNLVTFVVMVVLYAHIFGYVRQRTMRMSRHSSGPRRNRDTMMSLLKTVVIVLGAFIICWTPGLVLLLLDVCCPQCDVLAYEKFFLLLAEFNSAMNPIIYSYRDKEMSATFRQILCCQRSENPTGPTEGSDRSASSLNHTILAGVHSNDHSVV

[3] abbreviates: IC50 (nM ± SD) vs FS-3, 1 μM FS-3, 4 nM human rATX, 1 h.
Setting [4] is: Experimental pIC50, -log IC50, ATX enzyme inhibition.
The mark [5] stands for this setting: IC50 (nM) ATX enzyme, QSAR data set, compounds of this study.

≈ marks a conversion by molar mass, not a printed value. Entries after “also recorded” stand apart in the source; their conditions may differ.

In the case of `CS(=O)(=O)N(c1cc(C(=O)Nc2cc(F)c(F)c(F)c2)c(Cl)cc1Cl)C1CCOCC1` [Compound 10, 2,4-dichloro-5-(N-(tetrahydro-2H-pyran-4-yl)-methylsulfonamido)-N-(3,4,5-trifluorophenyl)-benzamide], the pNP-TMP inhibition result on human recombinant ATX [1] is recorded as “none”. Also, the solubility in the data set “Water solubility” is greater than 100 µg/mL. In the data set “log P”, this compound yielded a logP of 3.2. The Mechanism result at human recombinant ATX [2] was “Competitive”. Besides, the IC50 on human recombinant ATX [2] (setting [3]) was determined as 220 ± 14.7 nM. For the same compound, the LPAR1 inhibitory activity entry on LPAR1 was “neither compound 10 nor compound 11 showed any LPAR1 inhibitory activity; also recorded: no LPAR1 inhibitory activity”.

Consider `CS(=O)(=O)N(c1cc(C(=O)Nc2cc(F)c(Cl)c(F)c2)c(Cl)cc1Cl)C1CCOCC1` [Compound 11, 2,4-dichloro-N-(4-chloro-3,5-difluorophenyl)-5-(N-(tetrahydro-2H-pyran-4-yl)-methylsulfonamido)-benzamide], for which, at human recombinant ATX [1], the pNP-TMP inhibition result is recorded as “none”. The compound further returned a solubility in “Water solubility” greater than 100 µg/mL. In “log P”, the logP stood at 3.68. The IC50 was 219 nM at human recombinant ATX [2] (setting [4]), 219 ± 25.2 nM at human recombinant ATX [2] (setting [3]) and 219 nM on human recombinant ATX [2] (setting [5]). The Mechanism entry at human recombinant ATX [2] is listed as “Competitive”. The LPAR1 inhibitory activity result at LPAR1 is “neither compound 10 nor compound 11 showed any LPAR1 inhibitory activity; also recorded: no LPAR1 inhibitory activity”.

As to `N#CC(c1ccc(F)c(C(=O)Nc2cc(F)c(F)c(F)c2)c1)N1CCOCC1` (stereo not drawn) [Compound 14, 5-(cyano(morpholino)methyl)-2-fluoro-N-(3,4,5-trifluorophenyl)-benzamide], the pNP-TMP inhibition entry on human recombinant ATX [1] was “none”. In “Water solubility”, this compound yielded a solubility of 50 µg/mL (≈ 127 µM). This compound also yielded a logP in the data set “log P” of 2.91. In addition, the IC50 at human recombinant ATX [2] (setting [3]) was greater than 1000 nM; at human recombinant ATX [2] (setting [5]), no less than 1000 nM; at LPAR1 it was greater than 1000 nM.

Regarding `O=C(Nc1cc(F)c(F)c(F)c1)c1cc(C(C(=O)O)N2CCOCC2)ccc1F` (stereo not drawn) [Compound 15, 2-(4-fluoro-3-((3,4,5-trifluorophenyl)-carbamoyl)-phenyl)-2-morpholinoacetic acid], the pNP-TMP inhibition result at human recombinant ATX [1] is reported as “none”. Also, in “Water solubility”, the solubility is greater than 100 µg/mL. The same compound returned a logP in “log P” of 2.44. Besides, the IC50 on human recombinant ATX [2] (setting [4]) is greater than 1000 nM; at human recombinant ATX [2] (setting [3]), greater than 1000 nM; at human recombinant ATX [2] (setting [5]), no less than 1000 nM; at LPAR1 it was greater than 1000 nM.
